# Assay results taken from ChEMBL document CHEMBL4342460, “1-(2'-Bromobenzyl)-6,7-dihydroxy-N-methyl-tetrahydroisoquinoline and 1,2-Demethyl-nuciferine as Agonists in Human D2 Dopamine Receptors” (J Nat Prod, 2020).
# Active and inactive are the calls of the source. The rule behind the calls is not given here.
# Tests used:
# CHO-K1 = assay: Displacement of [3H]spiperone from human D4.2 receptor expressed in CHO-K1 cells at 10 uM by radioligand competitive binding analysis relative to control; type: cell-based
# Outline: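 Membranes from CHO-K1 cells stably expressing human D4.2 receptor. Radioligand [3H]-spiperone. Nonspecific binding defined with 25 μM haloperidol. […] Clozapine served as reference competitor. n = 2, mean SEM.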
# [1] = Displacement of [3H]spiperone from human D4.2 receptor expressed in CHO-K1 cells by radioligand competitive binding analysis; type: cell-based
# Outline: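 Competition for [3H]-spiperone on membranes from CHO-K1 cells stably expressing human D4.2 receptor, with nonspecific binding set by 25 μM haloperidol. Six concentrations run, from 1 nM to 100 μM or 0.1 nM to 10 μM. Curves fitted to a single-site model, and Ki derived using radioligand concentration and Kd from saturation binding. Clozapine reference. n = 2, mean SEM.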
# D(2) dopamine receptor [2] = biological target: T1, D(2) dopamine receptor (Homo sapiens, UniProt P14416); assay: Antagonist activity at human D2S receptor expressed in CHOK1 cells assessed as suppression of quinpirole-induced inhibition of forskolin induced cAMP production at 10 uM preincubated for 10 mins followed by forskolin addition and measured after 5 mins in presence of 100 nM quinpirole by HTRF assay relative to quinpirole EC50; type: functional, cell-based
# Outline: (§1)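 CHO-K1 cells stably transfected with human D2S (short isoform) cDNA. Test compound (10 μM) was added at the same time as quinpirole (10 pM to 100 μM). Cells were in stimulation buffer with 500 μM IBMX for 10 min at 37 °C, then 10 μM forskolin for 5 min. cAMP was read by HTRF, with basal wells lacking all additions. n = 3−4 independent experiments, in triplicate.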
# D(2) dopamine receptor [3] = biological target: T1, D(2) dopamine receptor; assay: (§2) Agonist activity at human D2S receptor expressed in CHOK1 cells assessed as inhibition of forskolin induced cAMP production by measuring Emax for cAMP accumulation at 100 uM preincubated for 10 mins followed by forskolin addition and measured after 5 mins by HTRF assay relative to quinpirole; type: functional, cell-based
# Outline: (§3)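 CHO-K1 cells stably transfected with human D2S cDNA, kept in 500 μg/mL G418. Cells in stimulation buffer with 500 μM IBMX took compound for 10 min at 37 °C, then forskolin (10 μM) for 5 min. Intracellular cAMP read by HTRF. Efficacy is percent of maximal quinpirole response. Basal cAMP from wells lacking compound, quinpirole and forskolin. n = 3−4 independent experiments in triplicate, mean SEM.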
# D(2) dopamine receptor [4] = biological target: T1, D(2) dopamine receptor; assay: Agonist activity at human D2S receptor expressed in CHOK1 cells assessed as inhibition of forskolin induced cAMP production preincubated for 10 mins followed by forskolin addition and measured after 5 mins by HTRF assay relative to control; type: functional, cell-based
# D(3) dopamine receptor = D(3) dopamine receptor (Homo sapiens, UniProt P35462); assay: Displacement of [3H]spiperone from human D3 receptor expressed in CHO-K1 cells by radioligand competitive binding analysis; type: cell-based
# D(2) dopamine receptor [5] = biological target: T1, D(2) dopamine receptor; assay: Agonist activity at human D2S receptor expressed in CHOK1 cells assessed as inhibition of forskolin induced cAMP production at 10 uM preincubated for 10 mins followed by forskolin addition and measured after 5 mins in presence of low concentration of quinpirole by HTRF assay; type: functional, cell-based; outline: as §1
# D(2) dopamine receptor [6] = biological target: T1, D(2) dopamine receptor; assay: Displacement of [3H]spiperone from human D2S receptor expressed in CHO-K1 cells by radioligand competitive binding analysis; type: cell-based
# D(2) dopamine receptor [7] = biological target: T1, D(2) dopamine receptor; assay: as §2, with “10” for “100”, “quinpirole (reference value: 98.8 +/- 0.6%)” for “quinpirole”; type: functional, cell-based; outline: as §3
# D(3) dopamine receptor, sequence (P35462 whole entry): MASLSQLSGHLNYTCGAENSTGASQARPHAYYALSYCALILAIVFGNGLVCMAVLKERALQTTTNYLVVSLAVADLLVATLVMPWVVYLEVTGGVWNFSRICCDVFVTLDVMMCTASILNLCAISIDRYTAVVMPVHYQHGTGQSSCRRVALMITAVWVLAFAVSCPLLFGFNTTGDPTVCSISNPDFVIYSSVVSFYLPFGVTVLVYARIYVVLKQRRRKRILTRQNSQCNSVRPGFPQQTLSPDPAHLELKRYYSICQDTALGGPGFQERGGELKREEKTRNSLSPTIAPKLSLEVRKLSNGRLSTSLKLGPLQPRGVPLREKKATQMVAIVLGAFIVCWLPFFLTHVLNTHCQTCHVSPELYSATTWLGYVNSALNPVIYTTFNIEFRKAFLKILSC
# T1 sequence (P14416 whole entry, canonical isoform): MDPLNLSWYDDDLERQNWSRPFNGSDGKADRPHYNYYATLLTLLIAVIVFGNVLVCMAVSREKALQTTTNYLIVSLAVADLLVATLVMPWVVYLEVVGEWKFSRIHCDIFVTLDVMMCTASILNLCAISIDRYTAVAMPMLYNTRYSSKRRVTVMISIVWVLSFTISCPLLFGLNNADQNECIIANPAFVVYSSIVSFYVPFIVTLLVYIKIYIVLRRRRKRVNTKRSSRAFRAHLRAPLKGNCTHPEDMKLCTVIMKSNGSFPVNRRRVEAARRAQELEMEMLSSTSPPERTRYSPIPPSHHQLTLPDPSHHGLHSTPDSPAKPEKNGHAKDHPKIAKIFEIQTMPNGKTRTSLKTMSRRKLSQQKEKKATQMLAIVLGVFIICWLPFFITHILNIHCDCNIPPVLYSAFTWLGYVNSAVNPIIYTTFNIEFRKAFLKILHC
compound,measurement,setting,value
CN1CCN(C2=Nc3cc(Cl)ccc3Nc3ccccc32)CC1 [CLOZAPINE],inhibition,CHO-K1,96%
same,Ki,[1],56.9 nM
same,pKi,[1],7.25
CN1CCc2cc(O)c(O)cc2C1Cc1ccccc1Br (stereo not drawn),fold change (FC),D(2) dopamine receptor [2],35
same,inhibition,CHO-K1,96%
same,Emax,D(2) dopamine receptor [3],48.4%
same,EC50,D(2) dopamine receptor [4],2950 nM
same,Activity,D(3) dopamine receptor,Dose-dependent effect
same,Ki,D(3) dopamine receptor,197 nM
same,Activity,D(2) dopamine receptor [5],Active
same,Ki,D(2) dopamine receptor [6],286 nM
same,Emax,D(2) dopamine receptor [7],31.9%
same,Activity,[1],Dose-dependent effect
same,Ki,[1],13.8 nM
same,pKi,[1],7.86
CN1CCc2cc(O)c(O)c3c2C1Cc1ccccc1-3 (stereo not drawn),inhibition,CHO-K1,73%
same,Emax,D(2) dopamine receptor [3],92.7%
same,Activity,D(3) dopamine receptor,Dose-dependent effect
same,Ki,D(3) dopamine receptor,838 nM
same,Emax,D(2) dopamine receptor [7],50.7%
same,Activity,[1],Dose-dependent effect
same,Ki,[1],551 nM
same,pKi,[1],6.26
